Laboratory results: paper PMC3873039 (Anti-Cancer Agents in Medicinal Chemistry, 2013)
pEC50: −log10 of the molar value.

Assays:
[1] = tested on: MOLT-3; experiment: CellTiter-Glo luminescent cell viability assay; type: cell-based, human; conditions: MOLT-3, 24 h, doses 0, 2, 10, 50, 250, 500 µM, p<0.05
Outline: (§1)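 Cells grown in RPMI 1640 with 10% FBS, 1.5 mM L-glutamine and penicillin/streptomycin at 37 °C, 5% CO2. Seeded at 2.5 x 10³ cells/well and exposed 24 h to ethanol-dissolved test compound (0, 2, 10, 50, 250, 500 µM) with 0.1% ethanol vehicle. ATP luminescence normalized to vehicle (100%). IC50 taken from linear regression. Lowest significant dose set by one-way ANOVA/Tukey, p<0.05. Triplicates, three independent experiments.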

[2] = tested on: THP-1; experiment: CellTiter-Glo luminescent cell viability assay; type: cell-based, human; conditions: THP-1, 24 h, doses 0, 2, 10, 50, 250, 500 µM, p<0.05
Outline: as §1

[3] = tested on: K562; experiment: CellTiter-Glo luminescent cell viability assay; type: cell-based, human; conditions: K562, 24 h, doses 0, 2, 10, 50, 250, 500 µM, p<0.05
Outline: as §1

[4] = tested on: U937; experiment: CellTiter-Glo luminescent cell viability assay; type: cell-based, human; conditions: U937, 24 h, doses 0, 2, 10, 50, 250, 500 µM, p<0.05
Outline: as §1

[5] = tested on: JURKAT; experiment: Cell cycle analysis, propidium iodide flow cytometry; type: cell-based, human; conditions: IC50 dose, 24 h, p<0.05
Outline: (§2)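 Seeded at 0.5 x 10^6 cells per well in 12-well plates and treated 24 h at the IC50 concentration of each test compound from CellTiter-Glo. Cells were pelleted (400 g, 5 min), PBS-washed and fixed in 80% ethanol overnight at -20 °C. Staining used 50 µg/mL PI plus RNase overnight at 4 °C.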

[6] = tested on: CCRF-CEM; experiment: as above; type: cell-based, human; conditions: IC50 dose, 24 h, vehicle control G0/G1 = 41.9%
Outline: as §2

[7] = tested on: HL60; experiment: as above; type: cell-based, human; conditions: HL60, IC50 dose, 24 h; for Percentage of cells in S phase of cell cycle (significant accumulation): vehicle control S = 33.6%
Outline: as §2

[8] = tested on: U937; experiment: as above; type: cell-based, human; conditions: U937, IC50 dose, 24 h; vehicle control G0/G1 = 44.03%
Outline: as §2

[9] = tested on: non-tumor progenitor cells (CD34+); experiment: Cell cycle analysis, propidium iodide flow cytometry; type: cell-based; conditions: 24 h, within the IC50 ranges used to treat the leukemic cell lines
[10] = tested on: JURKAT; experiment: NucView caspase 3 activity assay by flow cytometry; type: cell-based, human; conditions: 24 h; for pEC50: Homo sapiens, Jurkat, read-out: AP50 (50% induction of apoptosis), Caspase 3 activity assay (C3); for The lowest dose of polyphenols at which there was a significant induction of apoptosis compared to the vehicle control: JURKAT, caspase 3 activity, p<0.05
Outline: (§3)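 Seeded at 0.5 x 10⁶ cells/well and treated 24 h, with series of 0–50 or 0–250 µM depending on compound. Normalized to vehicle (0% apoptosis). Mean ± STD, three independent experiments in triplicate. One-way ANOVA/Tukey, p<0.05. AP50 = concentration giving 50% apoptotic cells.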

[11] = tested on: CCRF-CEM; experiment: NucView caspase 3 activity assay by flow cytometry; type: cell-based, human; conditions: 24 h; for pEC50: Homo sapiens, read-out: AP50 (50% induction of apoptosis), Caspase 3 activity assay (C3); for The lowest dose of polyphenols at which there was a significant induction of apoptosis compared to the vehicle control: caspase 3 activity, p<0.05
Outline: as §3

[12] = tested on: MOLT-3; experiment: NucView caspase 3 activity assay by flow cytometry; type: cell-based, human; conditions: for pEC50: Homo sapiens, MOLT-3, 24 h, read-out: AP50 (50% induction of apoptosis), Caspase 3 activity assay (C3); for The lowest dose of polyphenols at which there was a significant induction of apoptosis compared to the vehicle control: MOLT-3, caspase 3 activity, 24 h, p<0.05
Outline: as §3

[13] = tested on: HL60; experiment: NucView caspase 3 activity assay by flow cytometry; type: cell-based, human; conditions: for The lowest dose of polyphenols at which there was a significant induction of apoptosis compared to the vehicle control: HL60, caspase 3 activity, 24 h, p<0.05; for pEC50: Homo sapiens, HL-60, 24 h, read-out: AP50 (50% induction of apoptosis), Caspase 3 activity assay (C3)
Outline: as §3

[14] = tested on: KG1a; experiment: NucView caspase 3 activity assay by flow cytometry; type: cell-based, human; conditions: 24 h; for pEC50: Homo sapiens, KG-1a, read-out: AP50 (50% induction of apoptosis), Caspase 3 activity assay (C3); for The lowest dose of polyphenols at which there was a significant induction of apoptosis compared to the vehicle control: KG1a, caspase 3 activity, p<0.05
Outline: as §3

[15] = tested on: U937; experiment: NucView caspase 3 activity assay by flow cytometry; type: cell-based, human; conditions: for pEC50: Homo sapiens, U-937, 24 h, read-out: AP50 (50% induction of apoptosis), Caspase 3 activity assay (C3); for The lowest dose of polyphenols at which there was a significant induction of apoptosis compared to the vehicle control: U937, caspase 3 activity, 24 h, p<0.05
Outline: as §3

[16] = tested on: non-tumor cells (CD34+); experiment: NucView caspase 3 activity assay by flow cytometry; type: cell-based; conditions: 24 h; for pEC50: read-out: AP50 (50% induction of apoptosis), Caspase 3 activity assay (C3); for The lowest dose of polyphenols at which there was a significant induction of apoptosis compared to the vehicle control: CD34+ non-tumour control cells, caspase 3 activity, p<0.05
[17] = tested on: JURKAT; experiment: Hoechst 33342 nuclear morphological analysis of apoptosis; type: cell-based; conditions: Homo sapiens, 24 h, read-out: AP50 (50% induction of apoptosis), Hoechst 33342 staining (Hoe)
Outline: (§4)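 Seeded at 0.5 x 10⁶ cells/well in 12-well plates and treated 24 h. Cells were pelleted (400 g, 5 min, 4 °C), washed in PBS, fixed in 4% paraformaldehyde, cytospun, air-dried, then stained with 10 μg/ml Hoechst 33342 for 10 min in the dark. Fluorescence microscopy: 200 cells counted, scored by condensed/intense nuclei, shrinkage, blebbing and apoptotic bodies. % apoptotic nuclei calculated. AP50 = concentration giving 50% apoptotic cells.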

[18] = tested on: MOLT-3; experiment: as above; type: cell-based; conditions: Homo sapiens, MOLT-3, 24 h, read-out: AP50 (50% induction of apoptosis), Hoechst 33342 staining (Hoe)
Outline: as §4

[19] = tested on: HL60; experiment: as above; type: cell-based; conditions: Homo sapiens, HL-60, 24 h, read-out: AP50 (50% induction of apoptosis), Hoechst 33342 staining (Hoe)
Outline: as §4

[20] = tested on: THP-1; experiment: as above; type: cell-based; conditions: Homo sapiens, THP-1, 24 h, read-out: AP50 (50% induction of apoptosis), Hoechst 33342 staining (Hoe)
Outline: as §4

[21] = tested on: KG1a; experiment: as above; type: cell-based; conditions: Homo sapiens, KG-1a, 24 h, read-out: AP50 (50% induction of apoptosis), Hoechst 33342 staining (Hoe)
Outline: as §4

[22] = tested on: non-tumor cells (CD34+); experiment: Hoechst 33342 nuclear morphological analysis of apoptosis; type: cell-based; conditions: 24 h, read-out: AP50 (50% induction of apoptosis), Hoechst 33342 staining (Hoe)
Outline: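 CD34+ cells treated 24 h across the IC25–IC50 range, then pelleted (400 g, 4 °C) and fixed in 4% paraformaldehyde/PBS. Cytospins were air-dried and stained with 10 μg/ml Hoechst 33342 for 10 min in the dark, then viewed by fluorescence microscopy. 200 cells were scored per sample as % apoptotic nuclei (shrinkage, blebbing, chromatin condensation, apoptotic bodies). AP50 = concentration giving 50% apoptosis.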

Compound | The lowest dose of polyphenols at which there was a significant inhibition of cell proliferation compared to the vehicle control [1] | The lowest dose of polyphenols at which there was a significant inhibition of cell proliferation compared to the vehicle control [2] | The lowest dose of polyphenols at which there was a significant inhibition of cell proliferation compared to the vehicle control [3] | The lowest dose of polyphenols at which there was a significant inhibition of cell proliferation compared to the vehicle control [4] | Phase of cell cycle accumulation [5] | Percentage of cells in G0/G1 phase of cell cycle (significant accumulation) [6] | Percentage of cells in G0/G1 phase of cell cycle (significant accumulation) [8] | Cell cycle arrest in non-tumour control cells [9] | pEC50 [10] | The lowest dose of polyphenols at which there was a significant induction of apoptosis compared to the vehicle control [10] | pEC50 [11] | The lowest dose of polyphenols at which there was a significant induction of apoptosis compared to the vehicle control [11] | pEC50 [12] | The lowest dose of polyphenols at which there was a significant induction of apoptosis compared to the vehicle control [12] | The lowest dose of polyphenols at which there was a significant induction of apoptosis compared to the vehicle control [13] | pEC50 [13] | pEC50 [14] | The lowest dose of polyphenols at which there was a significant induction of apoptosis compared to the vehicle control [14] | pEC50 [15] | The lowest dose of polyphenols at which there was a significant induction of apoptosis compared to the vehicle control [15] | also measured
O=C1c2cccc(O)c2C(=O)c2c(O)cc(CO)cc21 [Aloe - Emodin, Aloe-emodin] | 50 µM | 250 µM | 50 µM | 50 µM | S-phase | G0/G1 =49% | G0/G1 =53% | No Arrest <500µM | 4.30 | 50 µM | 4.30 | 50 µM | 4.30 | 50 µM | 50 µM | 3.73 | < 3.60 | 50 µM | 4.30 | 50 µM | Percentage of cells in S phase of cell cycle (significant accumulation) [7]: S =35%; pEC50 [16]: < 3.60; The lowest dose of polyphenols at which there was a significant induction of apoptosis compared to the vehicle control [16]: 250 µM; pEC50 [17]: 3.89; pEC50 [18]: 3.82; pEC50 [19]: 3.72; pEC50 [20]: 3.55; pEC50 [21]: 3.44; pEC50 [22]: < 3.30
C(=C\c1ccccc1)/c1ccccc1 [Trans-Stilbene, Trans-stilbene] | 50 µM | 250 µM | 50 µM | 50 µM | S-phase | G0/G1 =49.1% | G0/G1 =62% | No Arrest ≤500µM | 3.60 | 50 µM | < 3.30 | 50 µM | 3.46 | 50 µM | 50 µM | 4.40 | < 3.30 | 50 µM | 3.70 | 50 µM | Percentage of cells in S phase of cell cycle (significant accumulation) [7]: S =41.9%; pEC50 [16]: < 3.30; The lowest dose of polyphenols at which there was a significant induction of apoptosis compared to the vehicle control [16]: 250 µM; pEC50 [17]: 3.51; pEC50 [18]: 3.40; pEC50 [19]: 4.30; pEC50 [20]: < 3.30; pEC50 [21]: 3.44; pEC50 [22]: < 3.30
O=c1cc(-c2ccc(O)cc2)oc2cc(O)cc(O)c12 [Apigenin] | 50 µM | 10 µM | 10 µM | 10 µM | S-phase | G0/G1 =52.2% | G0/G1 =59% | No Arrest ≤250µM | 4.46 | 50 µM | 4.30 | 10 µM | 4.30 | 50 µM | 50 µM | 4.08 | 4.05 | 10 µM | 4.35 | 50 µM | Percentage of cells in G0/G1 phase of cell cycle (significant accumulation) ([7]; vehicle control G0/G1 = 56.8%): G0/G1=67%; pEC50 [16]: < 3.60; The lowest dose of polyphenols at which there was a significant induction of apoptosis compared to the vehicle control [16]: 250 µM; pEC50 [17]: 4.05; pEC50 [18]: 3.90; pEC50 [19]: 3.89; pEC50 [20]: 3.66; pEC50 [21]: 3.63; pEC50 [22]: < 3.30
